In the EternaBench riboswitch data:

Test system: MS2 coat protein
Assay: apparent Kd, MS2 coat protein; higher = weaker binding; RNA-MaP array; FMN 200 µM where present
Method in brief: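 Binding was read on Illumina sequencing-chip clusters where stalled E. coli RNA polymerase had transcribed each design. A titration of SNAP-549-labelled MS2 coat protein began at 0.7 or 1.5 nM and doubled to 3 µM, once without ligand and once with constant ligand, in 100 mM Tris-HCl pH 7.5, 80 mM KCl, 4 mM MgCl2, BSA, DTT, yeast tRNA and Tween-20. The apparent Kd is the median of filtered per-cluster binding-curve fits, based on green signal normalised to red-channel RNA signal and control-cluster median Fmax.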

[1] = designed as: OFF switch for flavin mononucleotide, no ligand
[2] = ligand present: flavin mononucleotide, designed as: OFF switch for flavin mononucleotide
[3] = designed as: ON switch for flavin mononucleotide, no ligand
[4] = ligand present: flavin mononucleotide, designed as: ON switch for flavin mononucleotide

Sequence	apparent Kd [1] [nM]	apparent Kd [2] [nM]	apparent Kd [3] [nM]	apparent Kd [4] [nM]
GUUAUUAACAAGAAGGCAUACAUGAGGAUCACCCAUGUUCUACAUGGAUAAUGAGGAUAUUGCUAAUACAUGAGGAUCACCCAU	48.8	53.8		
UGUCGGAGCAGAGGAUAUUACAUGAGGAUCACCCAUGUAUGAACCAAUAGUUGGAAACAGCAAUGUAAGAAGGCUGCUCCGACA	11.5	94.6		
GAAUAAUUGAUCCAAUUUUACAACAUGAGGAUCACCCAUGUGCAGGAUAUCGUGUGUGUUAUAUACGAGAAGGGCAAGAACUGU	381	448		
ACAGCGUGAGGAUAUACAUGAGGAUCACCCAUGUGUGGCAGGUUAUCCUGUCAUAAGUGUAGAAGGCACGCUGU	44.4	93.9		
GUGGUCAGACAUGAGGAUCACCCAUGUGGAAUAAAUAACACACAGGAUAUCUAAUAUAAAAUAUAAGAGAAGGGUGGAUUGGUG			273	182
GGUCCAAUAUGAGGAUAUAGCAUCGUAUAGAUGCUAGAAGGCGUGUCGGUAGACAUGAGGAUCACCCAUGUAUUACAAUGGACC			114	32
GUGCGAGGCUAGGAUAUUGUGGGUUUUUGUCUGCGAGAAGGAGCCACAUGAGGAUCACCCAUGUGGUGUUGCUC	64.4	294		
UUCUUACAUGAGGAUCACCCAUGUCAGGAUAUCUCCUCACUGCGCUUGCGCAGUGGAUAGAGAAGGGACAGGCU	56.8	50.1		
GAACUGAAGCAUGGCUUUAGUCGUACAUGAGGAUCACCCAUGUAGGAUAUGGUAGGCAUAGCUUACUAGAAGGAUAGAGUGAUC	187	63.4		
CCUCAUAUUUAGGAUAUGAUGGGUUAUUAUUCGUUAGAAGGAGGUACAUGAGGAUCACCCAUGUCCCGUUUGGG	34.2	32.9		
AACAGGACAGGAUAUACAUGAGGAUCACCCAUGUAGGAAUUAAGCAGCGUACCACACAGUAGAAGGGUCAUGGA	35.5	34.6		
AAAAAAUAAGGAUAUACAUUUCGGGAAAUUUUUACAAAAAAACAUGAGGAUCACCCAUGUAGAAGGUAUAAAAA	23.2	20.1		
GGAAAGCAAGGAUAUACAAACAAACAAACAAACAAAAGGGAACAUGAGGAUCACCCAUGUAGAAGGUGCAAACA	41.7	37.5		
GCGGGCCGCGCAGGAUAUACAGGGUACAUGAGGAUCACCCAUGUCCUUGGUGAGAUCAUUUGCCCGUAGAAGGGCGAGGGUCGG	44.3	114		
GUAAAUCAUGUAGGAUAUGCAUGGCGAAGCUACGCAGAAGGACAUGAGGAUCACCCAUGUUAUAGCUACCAAGUUAGGUGGCAA	110	260		
ACUGGUCGAGGAUAUGCAAUCGUGCUUCGGCACGUAAGGUCACAUGAGGAUCACCCAUGUAGAAGGCGACCAGU	17.2	36.4		
CUCAGCUCGUCAGGAUAUACGUCACUGCGUCAGCAGUGUGGUAAGAUCACAUGAGGAUCACCCAUGUAGAAGGGACGAGCUGAU	13.7	278		
AGUGACGACGAGGAUAUUCCGGUAGCCUACUAAGAAGAAGGUGUCACAUGAGGAUCACCCAUGUUUAGUUUCGC	141	68.7		
AGUUAAUAUCGAGGAUAUCCUCAUCUACAUGAGGAUCACCCAUGUAAGCAUGGAGAAGGCGAUAUUAACAGCAUGUUACAUGCA			112	10.5

Sequence	apparent Kd [1] [nM]	apparent Kd [2] [nM]	apparent Kd [3] [nM]	apparent Kd [4] [nM]
GUGAGGUCAGGAUAUGCAUGGCGGGACUUGCGUCGUGGCGUGGAGAAGGGACAUGAGGAUCACCCAUGUGGAGC	55.6	59.1		
UUUUAGUAAGGAUAUGCGUAGAUCUACGAAAGUAGAUCUACGCAGAAGGUACAUGAGGAUCACCCAUGUAGAUU	21.5	26.7		
AGUCAUACAGGAUAUACAUGAGGAUCACCCAUGUAAAUCCUACAUGGGUGAUCCUCAUGUAGAAGGGUAUGACA	11.7	10.4		
CUUUAGUGAGGAUAUCAGUGGUAAUACAAUAGUAUUACUACUGAGAAGGCACAUGAGGAUCACCCAUGUUCCUC	26.6	155		
GUGCACAUUCGAGGAUAUCGGAGAGAGAUCCUUCGAGAAGGCGAUUCAUGCUGUGUUAUUCUGGACAUGAGGAUCACCCAUGUG			326	172
AUCAUGCUCAAGAAGGACAUGAGGAUCACCCAUGUAGGAUAUUGGGCGGUCACUUCUAGCUUGUGUGUAUCUGAAUACUCCAGG			20.4	
GAUCGUUCUGUUAGGAUAUGCUUUGGGCUUCCGCAGUAGAAGGAACAUGAGGAUCACCCAUGUCCGAUGCCGUC	25.6	28.1		
GUCUGACAUGAGGAUCACCCAUGUAUUCGAGCAUGAGGAUAUAUGACUCGUCAUCGGCGGAUAGAAGGCAUGGUUG			169	192
UGGUACAUCAUAGGAUAUCGUGUGUAAACAUGAGGAUCACCCAUGUCAUCCGAGAGUAUGUCGACCGAGAAGGGUGAUGUACCU			45.4	72.7
GCAUGUUAUGUCAGGAUAUACCUAUGGAUACAUAGGUAGAAGGGACAUGAGGAUCACCCAUGUCCUAAUCAUGC	13.4	16.7		
GUAGUAUAAAGUUCAUAAUAUAGGAUAGAAGGUGAAAAUUUGACAUGAGGAUCACCCAUGUAAUUCAAGGAUAUGUAGUUACUC			128	96.5
GCGUAAAAGAUCCUAUUUAUCUACAUGAGGAUCACCCAUGUGCAGGAUAUGCUAUAUUUAAUAUAGCAGAAGGGCAAUAACCGC	45.6	248		
CUGUGACGGUGCGCAAGUGUACGUAGAAGGGUCACAUGAGGAUCACCCAUGUGGGCCUGCGAGUGACAGGAUAUACGUGCGUGC	6.39	12.4		
CCGAUUAGCACAGGAUAUGGGAAUUCGUAGUUUCCAGAAGGGUGAGCCAAUACAUGAGGAUCACCCAUGUGCGGUAGGUCGAGA			51.1	60.7
UUUGACAGCUAGAGUUGUUAAGUACAUGAGGAUCACCCAUGUCAGGAUAUCCUUCCGCAAUGCGAGGAGAAGGGACAGGGUCCC	104	232		
CGAACCAUGUAGAAGGCUGUCUUAAAAUAGGACAGAGGAUAUACAUGAGGAUCACCCAUGUACUCCUUUAAAAGGUUCGAAAUA		7.03		
UUAUUUAGGUAGGAUAUCGAUAUCAAUCCCUAUCGAGAAGGGUCUACAUGAGGAUCACCCAUGUUAGCAUGUUU	21.2	19.2		
GUCAGCUCGUGAGGAUAUACAACACUGCUUCGGCAGUGUACUAAGAUCACAUGAGGAUCACCCAUGUAGAAGGCACGAGCUGAU	14.6	246		
UUCCUCUUUGUGAGGAUAUCGUCCGUUUUUUGUUACGAGAAGGCACAUGAGGAUCACCCAUGUUUUUUGUUUUU	20.4	68.3		

Sequence	apparent Kd [1] [nM]	apparent Kd [2] [nM]	apparent Kd [3] [nM]	apparent Kd [4] [nM]
UGUUGUAAUACAGGAUAUAUAUUAUUUUUAUUUAUAGAAGGGUAAUCACAUGAGGAUCACCCAUGUAUAUACGAGGAAGAAGAG			209	251
CGUAUGUCAGGAUAUGUGUAUGCCGGUCAGGGCGAGCGGCAGCAGAAGGGACAUGAGGAUCACCCAUGUUCGGG	59.6	116		
GAUUAUAAGUAAGGAUAUGUAUAUGAAACAUAUACAGAAGGUACAUGAGGAUCACCCAUGUUCUUGCAGCGUGAAUAUGUAAUC	19.1	28.5		
GGUAGAAACAUUAACAUGAGGAUCACCCAUGUCAAAAGAAAUGAGGAUAUCGUAUUCAAUGUAUAUGAGAAGGCAUGGUCUGCC			15.7	10.7
UCGACCAGCGCCAGUCAAACAUGAGGAUCACCCAUGUACUCCAGAAGGCCGCCCAAGAACGGAGUGGAGGAUAUGGAGGUUCUC			43.2	36.7
UGGAUGUAGGAGAAGGAGGACUUCAUGAGGAUCACCCAUGUGUUAGGACUUAGGAUAUUUGACGACAUGAGGAUCACCCAUGUG			63.6	58.4
AAUAGACAUGAGGAUCACCCAUGUGUAUAUGGGAGAGGAUAUACGGGACACAAGGGCGGAGUAGAAGGCUCGAGAC			149	146
ACAUGAGGAUCACCCAUGUGACCACAAUGGCUGAUGUAACAACAGGAUAUUCGUGAAUAUCUAACGAAGAAGGGUUAUGACUGG	71.4	65.2		
GGUGGCUUCACAGGAUAUCCCGAGCCAAACAUGAGGAUCACCCAUGUGCUGGUAUUAAAAUUUGCGGAGAAGGGUGGUUCACGU			154	74.1
GCUCGGCGUCAGAAGGCAGACGCGAAGCGCGUUUGAGGAUAUGACAUGAGGAUCACCCAUGUAGGUGUGCGAAAUUGUAAUCAC	301	309		
AUGGGACAUGAGGAUCACCCAUGUCAGGAUAUUUAGUCGCUGCGGAAAUGUGUUGGUUGGAGAAGGGACAUCAU	38.3	35.1		
CCCUCACAUGAGGAUCACCCAUGUUAGGAUAUCUACCAGGAGCCUAAAAUGGCCCAACGGAGAAGGAACGUGCA	19.8	18.6		
GCGUCGAGUGUGAGGAUAUGCUGGUCCUUGGAUCAGCAGAAGGCACAUGAGGAUCACCCAUGUGAAUACGAUGC	21.7	136		
CCCUCACAUGAGGAUCACCCAUGUCAGGAUAUCUCACAUCAGCCUUAGGCCGAUGUCUAGAGAAGGGACGUAUC	22.7	30.3		
GUGCCUAACUAGAAGGCCCAAUGCAAAGCAUAGGGAGGAUAUGGGUUUAAUAAAUAAACAUGAGGAUCACCCAUGUGGCACAAA			45.5	10.1
CAGCGAUAGCUGAACAAUCUAUCUGAGGAUAUUCAUAUAAACAUGAGGAUCACCCAUGUAAAUUGGGAGAAGGCAGAUAGAUUG			18	5.06
AAAAAACAUGAGGAUCACCCAUGUCAAAAGACAUGAGGAUAUGUACAGACUUCGGUCUGUACAGAAGGCAUGUCUU			25.7	18.4
UACUUGUCAGGAUAUCUUACAUUUGCAUUAUAGCAACUCUUGGAGAAGGGACAUGAGGAUCACCCAUGUUUGGU	70.8	317		
